Values after ≈ are worked out from the molar mass of the structure shown.
Tests used:
[1] = Stability in CD-1 mouse liver microsome assessed as parent compound remaining at 1 uM measured after 30 mins in presence of NADPH by LC-MS/MS analysis; type: ADME; conditions: liver microsomes, read-out: Stabilty
Summary of the method: (§1)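 Liver microsomes (male CD-1 mouse or pooled human), 1 mg/mL protein, compound 1 µM, 37°C with shaking. Started with 1 mM NADPH or run without cofactor. Quenched with ice-cold ACN/MeOH containing internal standard. Parent quantified by LC-MS/MS; 30 min concentration normalised to time zero.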

[2] = Stability in CD-1 mouse liver microsome at 1 uM measured after 30 mins in absence of NADPH by LC-MS/MS analysis; type: ADME; conditions: microsomes, 0.5 h; summary of the method: as §1
[3] = test system: Mycobacterium tuberculosis; test: Antitubercular activity against Mycobacterium tuberculosis isolate 12525 incubated for 7 days by microplate alamar blue assay; type: functional; conditions: isolate 12525, 168 h, time 7 day
Summary of the method: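 MIC determined by microplate alamar blue assay (MABA) following a published protocol.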

[4] = Terminal half life in Balb/c mouse at 25 mg/kg, po by LC-MS/MS analysis; type: ADME, organism-based; conditions: in vivo, read-out: beta t1/2 (converted)
Summary of the method: (§2)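 Female BALB/c mice, 20-25 g, five per route. Dosed 25 mg/kg p.o. in 0.5% carboxymethyl cellulose or 2.5 mg/kg i.v. in 10% DMSO/saline. Blood sampled 5 min-72 h (p.o.) or 2 min-48 h (i.v.), quantified by LC/MS/MS with ESI+. Parameters by non-compartmental analysis; F = (AUCpo×dose_iv)/(AUCiv×dose_po)×100%.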

[5] = Tmax in Balb/c mouse at 25 mg/kg, po by LC-MS/MS analysis; type: ADME, organism-based; conditions: in vivo; summary of the method: as §2
[6] = Cmax in Balb/c mouse at 25 mg/kg, po by LC-MS/MS analysis; type: ADME, organism-based; set-up: route oral, dose 25 mg/kg; conditions: in vivo
Summary of the method: (§3)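 Female BALB/c mice (20–25 g), five per route. Oral dose 25 mg/kg in 0.5% carboxymethyl cellulose; i.v. dose 2.5 mg/kg in 10% DMSO/physiological saline. Blood sampled 5 min–72 h after p.o. and 2 min–48 h after i.v. Analyte quantified by LC/MS/MS (ESI positive, C18, isocratic methanol/water). Parameters from non-compartmental analysis.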

[7] = MRT (0 to t) in Balb/c mouse at 25 mg/kg, po by LC-MS/MS analysis; type: ADME, organism-based; conditions: in vivo; summary of the method: as §3
[8] = MRT (0 to infinity) in Balb/c mouse at 25 mg/kg, po by LC-MS/MS analysis; type: ADME, organism-based; conditions: in vivo; summary of the method: as §3
[9] = Terminal half life in Balb/c mouse at 2.5 mg/kg, iv by LC-MS/MS analysis; type: ADME, organism-based; conditions: in vivo, read-out: beta t1/2 (converted); summary of the method: as §2
[10] = AUC (0 to t) in Balb/c mouse at 2.5 mg/kg, iv by LC-MS/MS analysis; type: ADME, organism-based; set-up: dose 2.5 mg/kg; conditions: in vivo; summary of the method: as §3
[11] = AUC (0 to infinity) in Balb/c mouse at 2.5 mg/kg, iv by LC-MS/MS analysis; type: ADME, organism-based; set-up: time infinity, route intravenous, dose 2.5 mg/kg; conditions: in vivo; summary of the method: as §3
[12] = MRT (0 to t) in Balb/c mouse at 2.5 mg/kg, iv by LC-MS/MS analysis; type: ADME, organism-based; conditions: in vivo; summary of the method: as §3
[13] = MRT (0 to infinity) in Balb/c mouse at 2.5 mg/kg, iv by LC-MS/MS analysis; type: ADME, organism-based; conditions: in vivo; summary of the method: as §3
[14] = Mutagenicity in Salmonella typhimurium TA100 up to 1000 ug measured after 48 to 72 hrs in absence of S9 fraction by Ames test; type: toxicity; conditions: salmonella enterica subsp. enterica serovar typhimurium, dose <=1000 µg, time 48-72 hrs
Summary of the method: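 Mini-Ames test in S. typhimurium TA100, up to 1000 μg/well, DMSO vehicle. Run with 10% S9 mix or PBS in molten top agar on minimal agar, 37 °C for 48-72 h. Revertants counted manually. Positive if revertants rise ≥2-fold over vehicle mean in a dose-related manner.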

[15] = Mutagenicity in Salmonella typhimurium TA100 up to 1000 ug measured after 48 to 72 hrs in presence of S9 fraction by Ames test; type: toxicity, subcellular; conditions: salmonella enterica subsp. enterica serovar typhimurium, dose <=1000 µg, time 48-72 hrs
Summary of the method: (§4)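 Mini-Ames, plate incorporation in 6-well format. Bacteria, compound (DMSO vehicle, top 1000 µg/well), and 10% S9 mix or PBS were mixed into molten agar at 45°C and poured over minimal agar, then incubated 37°C for 48-72 h. Revertants were counted manually and the background lawn inspected. A result is positive at ≥2-fold the mean vehicle revertants with a dose-related increase.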

[16] = Mutagenicity in Salmonella typhimurium TA98 up to 1000 ug measured after 48 to 72 hrs in absence of S9 fraction by Ames test; type: toxicity; conditions: salmonella enterica subsp. enterica serovar typhimurium, dose <=1000 µg, time 48-72 hrs; summary of the method: as §4
[17] = Mutagenicity in Salmonella typhimurium TA98 up to 1000 ug measured after 48 to 72 hrs in presence of S9 fraction by Ames test; type: toxicity, subcellular; conditions: salmonella enterica subsp. enterica serovar typhimurium, dose <=1000 µg, time 48-72 hrs; summary of the method: as §4
[18] = target: Voltage-gated inwardly rectifying potassium channel KCNH2 (Homo sapiens, UniProt Q12809); test: Inhibition of human ERG expressed in HEK293 cells by whole cell manual patch clamp method; type: cell-based
Voltage-gated inwardly rectifying potassium channel KCNH2, sequence (Q12809 whole entry): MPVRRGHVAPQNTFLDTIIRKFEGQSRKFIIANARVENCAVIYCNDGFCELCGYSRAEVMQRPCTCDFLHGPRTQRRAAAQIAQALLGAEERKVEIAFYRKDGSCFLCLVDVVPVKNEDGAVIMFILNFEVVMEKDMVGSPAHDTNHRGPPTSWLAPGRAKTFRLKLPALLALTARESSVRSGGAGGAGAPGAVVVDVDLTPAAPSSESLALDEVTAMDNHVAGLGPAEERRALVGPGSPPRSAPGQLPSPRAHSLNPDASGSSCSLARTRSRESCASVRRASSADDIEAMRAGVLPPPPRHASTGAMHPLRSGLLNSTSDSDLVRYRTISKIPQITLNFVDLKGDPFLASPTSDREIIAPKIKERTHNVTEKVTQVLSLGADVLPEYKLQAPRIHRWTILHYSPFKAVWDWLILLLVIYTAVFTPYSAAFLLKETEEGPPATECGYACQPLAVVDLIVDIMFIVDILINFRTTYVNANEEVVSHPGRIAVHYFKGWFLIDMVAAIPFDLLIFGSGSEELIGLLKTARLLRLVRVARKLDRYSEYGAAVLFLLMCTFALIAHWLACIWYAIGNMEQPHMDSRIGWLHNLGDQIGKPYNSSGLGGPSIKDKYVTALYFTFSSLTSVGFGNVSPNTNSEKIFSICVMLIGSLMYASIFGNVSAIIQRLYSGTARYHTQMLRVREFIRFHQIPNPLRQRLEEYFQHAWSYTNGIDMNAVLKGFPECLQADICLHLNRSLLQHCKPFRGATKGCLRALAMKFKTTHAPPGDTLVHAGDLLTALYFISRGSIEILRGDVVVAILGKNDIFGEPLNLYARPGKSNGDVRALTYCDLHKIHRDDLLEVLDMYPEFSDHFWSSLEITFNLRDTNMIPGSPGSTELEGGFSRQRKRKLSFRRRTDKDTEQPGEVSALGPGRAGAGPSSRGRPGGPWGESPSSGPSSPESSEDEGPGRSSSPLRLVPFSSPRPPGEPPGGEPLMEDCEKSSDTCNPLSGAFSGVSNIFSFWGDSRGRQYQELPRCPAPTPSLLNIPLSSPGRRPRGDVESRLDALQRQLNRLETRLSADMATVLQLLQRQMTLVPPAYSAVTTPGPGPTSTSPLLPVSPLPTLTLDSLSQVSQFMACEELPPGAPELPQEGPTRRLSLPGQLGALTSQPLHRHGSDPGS
Summary of the method: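 HEK293 cells stably transfected with hERG; currents recorded by whole-cell manual patch clamp at 25 °C, sampled at 10 kHz. Five concentrations (0.3–30 μM) in duplicate for IC50; dofetilide as positive control.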

[19] = Inhibition of human Nav1.5 expressed in CHO cells at -80 mV holding potential by whole-cell patch-clamp method; type: cell-based
Summary of the method: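 CHO cells expressing Nav1.5, whole-cell patch clamp. Extracellular saline with 132 mM NaCl, 10 mM HEPES, pH 7.35; KCl/EGTA/MgATP pipette solution. Holding potential -80 mV, 20 ms step to -10 mV. Final compound concentrations 0.3–30 μM, diluted from DMSO stocks.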

[20] = target: T1, Amine oxidase [flavin-containing] B (Homo sapiens, UniProt P27338); test: Inhibition of recombinant human MAOB expressed in baculovirus infected insect cells using kynuramine as substrate measured after 20 mins by LC-MS/MS analysis
T1 sequence (P27338 whole entry): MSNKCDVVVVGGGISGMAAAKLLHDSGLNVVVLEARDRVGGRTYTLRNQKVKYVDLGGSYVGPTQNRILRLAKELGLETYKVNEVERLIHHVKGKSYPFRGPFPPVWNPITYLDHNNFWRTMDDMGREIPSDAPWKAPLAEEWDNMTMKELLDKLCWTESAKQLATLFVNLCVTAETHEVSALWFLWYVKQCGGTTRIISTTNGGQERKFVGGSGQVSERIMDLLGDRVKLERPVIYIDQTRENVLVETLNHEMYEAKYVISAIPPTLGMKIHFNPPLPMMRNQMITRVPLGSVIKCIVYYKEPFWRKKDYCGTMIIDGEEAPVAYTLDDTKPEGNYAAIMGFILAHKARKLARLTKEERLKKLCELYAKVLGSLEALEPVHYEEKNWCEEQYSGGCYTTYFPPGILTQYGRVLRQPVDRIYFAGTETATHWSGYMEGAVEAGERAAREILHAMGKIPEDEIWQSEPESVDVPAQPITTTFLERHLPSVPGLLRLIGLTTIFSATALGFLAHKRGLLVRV
Summary of the method: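 Recombinant human MAO-A or MAO-B (50 μg/mL) in 100 mM potassium phosphate pH 7.4 with 5 mM MgCl2. Kynuramine substrate at 50 μM (MAO-A) or 25 μM (MAO-B). […] 4-Hydroxyquinoline formation measured by LC-MS/MS versus vehicle; IC50 derived.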

Compound	remaining at 0.5 h, 1 µM [1] [%]	Stabilty [2]	MIC [3] [µg/mL]	half-life [4] [h]	Tmax [5] [h]	Cmax [6] [ng/mL]	MRT last [7] [h]	MRT inf [8] [h]	half-life [9] [h]	AUC(0-t) [10] [ng·h/mL]	AUC(0-inf) [11] [ng·h/mL]	MRT last [12] [h]	MRT inf [13] [h]	Activity [14]	Activity [15]	Activity [16]	Activity [17]	IC50 [18] [µM]	IC50 [19] [µM]	IC50 [20] [µM]
CC(=O)NC[C@@H]1OC(=O)N2c3cc(F)c(N4CC[S+]([O-])CC4)cc3OC[C@@H]12	100	Stable	0.46 (≈ 1.16 µM)	6.28	0.5	1520	9.83	10.8	3.81	443	592	3.52	6.22	Non-Toxic	Non-Toxic	Non-Toxic	Non-Toxic	> 30	> 30	> 100
CC(=O)NC[C@@H]1OC(=O)N2c3cc(F)c(N4CCSCC4)cc3OC[C@@H]12	48.7	Stable	0.03 (≈ 0.0787 µM)	14.7	0.25	3000	7.59	15.2	0.923	1160	1190	0.54	0.691	Non-Toxic	Non-Toxic	Non-Toxic	Non-Toxic	> 30	> 30	3.2

From ChEMBL document CHEMBL4725282, “Discovery of a Conformationally Constrained Oxazolidinone with Improved Safety and Efficacy Profiles for the Treatment of Multidrug-Resistant Tuberculosis” (J Med Chem, 2020)
